One data set has as its target plasmin (Homo sapiens, UniProt P00747). Description: Cleavage by purified plasmin. Type of data set: in vitro ADME. As to conditions: 5 μM purified Cy5-labeled peptide, 50 nM plasmin, 37 °C, 2 h, 16% Tricine gel. In outline:
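Plasmin at 50 nM was incubated with 5 μM purified Cy5-labeled test peptide at 37 °C for 2 h, run alongside 2% tumor, liver or kidney extract digests. Products were resolved on 16% Tricine acrylamide gels and detected by Cy5 fluorescence imaging.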

Data set [1] is described as follows: Cleavage of Cy5-labeled ACPP by liver tissue extract. As to conditions: 5 μM purified Cy5-labeled peptide, 2% liver extract, 37 °C, 2 h, 16% Tricine gel. The format is in vitro ADME, mouse. In outline: (§1)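 Fresh mouse tissue was gently homogenized in PBS on ice and spun at 14,000 × g for 1 min; the supernatant was used. 5 μM purified Cy5-labeled test peptide was incubated with 2% liver or tumor extract in PBS containing ZnCl2 at 37 °C for 2 h. Cleaved and uncleaved peptide were resolved on 16% Tricine gels and imaged by fluorescence.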

The next data set deals with PyMT mammary tumors. Description: Fluorescence imaging contrast in PyMT tumor-bearing mice. Type of data set: in vivo, mouse. As to conditions: PyMT mice, fluorescence imaging 6 h after injection of 10 nmol. In outline: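 PyMT transgenic mice bearing spontaneous mammary tumors were anesthetized with ketamine 80 mg/kg plus midazolam 5 mg/kg (1:1) and weighed. They were injected via the tail vein with Cy5 peptide: free peptide 100 μl of 100 μM (10 nmol) or albumin-reactive peptide 100 μl of 30 μM (3 nmol). Maestro imaging (ex 640 ± 24 nm, em >700 nm) was done at 6 h or 48 h, comparing tumor with adjacent normal tissue.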

The nature of data set [2]: Tumor standardized uptake value. Type of data set: in vivo. As to conditions: PyMT, mouse, iv, 10 nmol.
The nature of data set [3]: Cleavage of Cy5-labeled ACPPs by tumor tissue extract. The format is in vitro ADME, mouse. As to conditions: 5 μM purified Cy5-labeled peptide, 2% tumor extract, 37 °C, 2 h, 16% Tricine gel. In outline:
as §1

Non-standard residues stand in square brackets, D forms with d. Residues, ends and D or L forms follow the SMILES beside them. *: point of attachment. X1 = CC[N+]1=C(C=CC=CC=C2N(CCCCCC(=O)NCCN3C(=O)CC(*)C3=O)c3ccc(S(=O)(=O)O)cc3C2(C)C)C(C)(C)c2cc(S(=O)(=O)[O-])ccc21; Ahx = NCCCCCC(=O)O

plasmin, sequence (P00747 581-810 limits assumed): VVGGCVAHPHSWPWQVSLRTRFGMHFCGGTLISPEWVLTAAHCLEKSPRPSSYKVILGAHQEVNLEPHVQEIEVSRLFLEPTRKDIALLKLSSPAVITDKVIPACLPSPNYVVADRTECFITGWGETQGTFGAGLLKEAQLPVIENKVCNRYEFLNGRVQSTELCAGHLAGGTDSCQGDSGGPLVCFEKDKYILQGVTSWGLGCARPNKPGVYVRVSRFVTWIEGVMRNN
plasmin, sequence (P00747 97-580 partner limits assumed): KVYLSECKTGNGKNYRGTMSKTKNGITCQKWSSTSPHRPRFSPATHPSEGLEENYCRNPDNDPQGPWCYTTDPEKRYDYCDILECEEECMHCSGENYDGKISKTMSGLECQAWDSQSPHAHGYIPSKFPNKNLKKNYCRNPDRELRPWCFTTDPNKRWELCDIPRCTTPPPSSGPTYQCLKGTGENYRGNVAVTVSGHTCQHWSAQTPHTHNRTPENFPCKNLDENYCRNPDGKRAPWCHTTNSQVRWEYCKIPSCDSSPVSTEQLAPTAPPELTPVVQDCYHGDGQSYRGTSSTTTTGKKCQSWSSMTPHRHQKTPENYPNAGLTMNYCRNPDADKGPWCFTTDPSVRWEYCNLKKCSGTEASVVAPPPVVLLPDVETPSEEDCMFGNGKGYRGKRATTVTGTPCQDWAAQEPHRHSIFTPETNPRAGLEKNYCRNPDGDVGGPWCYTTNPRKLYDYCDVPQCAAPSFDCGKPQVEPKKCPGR

On to `CC[N+]1=C(C=CC=CC=C2N(CCCCCC(=O)NCCN3C(=O)CC(SC[C@@H](NC(=O)[C@@H](CCCNC(=N)N)NC(=O)[C@@H](CCCNC(=N)N)NC(=O)[C@@H](CCCNC(=N)N)NC(=O)[C@@H](CCCNC(=N)N)NC(=O)[C@@H](CCCNC(=N)N)NC(=O)[C@@H](CCCNC(=N)N)NC(=O)[C@@H](CCCNC(=N)N)NC(=O)[C@@H](CCCNC(=N)N)NC(=O)[C@@H](CCCNC(=N)N)NC(=O)[C@H](CC(C)C)NC(=O)[C@H](CCCCNC(C)=O)NC(=O)[C@H](CC(C)C)NC(=O)[C@H](CCC(N)=O)NC(=O)[C@H](CC(C)C)NC(=O)[C@H](CCCNC(=N)N)NC(=O)CCCCCNC(=O)[C@@H](CCC(=O)O)NC(=O)[C@@H](CCC(=O)O)NC(=O)[C@@H](CCC(=O)O)NC(=O)[C@@H](CCC(=O)O)NC(=O)[C@@H](CCC(=O)O)NC(=O)[C@@H](CCC(=O)O)NC(=O)[C@@H](CCC(=O)O)NC(=O)[C@@H](CCC(=O)O)NC(=O)[C@H](N)CCC(=O)O)C(N)=O)C3=O)c3ccc(S(=O)(=O)O)cc3C2(C)C)C(C)(C)c2cc(S(=O)(=O)[O-])ccc21` (some centres unmarked) [RLQLK(Ac)L ACPP] (H-[dE][dE][dE][dE][dE][dE][dE][dE][dE][Ahx]RLQLK(Ac)L[dR][dR][dR][dR][dR][dR][dR][dR][dR][dC](X1)-NH2), for which, at plasmin, the “cleavage by plasmin (in words)” value is reported as “not cleaved”. The “cleavage by liver tissue extract compared with parent RLQLKL ACPP (in words)” value in data set [1] was “significantly reduced”. For the same molecule, in the data set with PyMT mammary tumors, the “Tumor to non-tumor contrast, free peptide” value is on record as “less than 3 fold”. This molecule gave an SUV at 6 h in data set [2] of 0.48 ± 0.04 SUV. Besides, the “cleavage by tumor extracts, comparison with parent (in words)” value in data set [3] is “efficiently cleaved”.

The values are drawn from article PMC2903386 (The Journal of Biological Chemistry, 2010).
